Consider five compounds from ChEMBL document CHEMBL2176921, “Nitazoxanide Disrupts Membrane Potential and Intrabacterial pH Homeostasis of Mycobacterium tuberculosis” (ACS Med Chem Lett, 2011).

Values after ≈ are worked out from the molar mass of the structure shown. Active and inactive are the calls of the source. The rule behind the calls is not given here.

Data set [1] deals with Mycobacterium tuberculosis. Nature of the data set: Antitubercular activity against Mycobacterium tuberculosis H37Rv expressing pH sensitive ratiometric GFP assessed as reduction of intrabacterial pH at 0.002 to 20 ug/ml after 16 hrs at pH 7.5 by spectrofluorimetric analysis. Format: functional, organism-based. The gist of the method:
(§1)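 H37Rv carrying pH-sensitive ratiometric GFP plasmid, grown to mid-log (OD580 ~0.6), diluted to OD580 ~0.3 in 7H9 at pH 7.5, 6.5 or 5.5, with or without 0.5 mM NaNO2. Compound or DMSO exposure 16 h. Fluorescence at excitation 395/emission 510 and excitation 475/emission 510; intrabacterial pH inferred from the ratio of the two readings.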

In data set [2] the test system is Mycobacterium tuberculosis. Nature of the data set: Antitubercular activity against Mycobacterium tuberculosis H37Rv assessed as disruption of membrane potential at 0.002 to 20 ug/ml after 20 mins at pH 4.5 by DiOC2-based spectrofluorimetric analysis. Format: functional, organism-based. A digest of the protocol:
(§2)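 H37Rv grown to mid-log (OD580 ~0.6), resuspended to OD580 ~1.0 in 7H9 with 0.2% glycerol, 0.2% dextrose, 0.085% NaCl, 0.02% Tyloxapol at set pH (7.4, 5.5, 4.5; 5.5 also with 0.5 mM NaNO2). Compound added at 0.002–20 μg/mL final, then 15 μM DiOC2 for 20 min at room temperature, washed. Controls: CCCP 5 μM, rifampicin 0.4 μg/mL, DMSO. Red (488/610)/green (488/530) fluorescence ratio; triplicates, two experiments.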

In data set [3] the test system is Mycobacterium tuberculosis. As to the kind of experiment: Antitubercular activity against Mycobacterium tuberculosis H37Rv assessed as disruption of membrane potential at 0.002 to 20 ug/ml after 20 mins at pH 5.5 by DiOC2-based spectrofluorimetric analysis. In kind it is functional, organism-based. A digest of the protocol: as §2
In data set [4] the test system is Mycobacterium tuberculosis. Nature of the data set: Antitubercular activity against Mycobacterium tuberculosis H37Rv assessed as disruption of membrane potential after 20 mins at pH 7.4 by DiOC2-based spectrofluorimetric analysis. In kind it is functional, organism-based. The gist of the method: as §2
The test system of data set [5] is Mycobacterium tuberculosis. Nature of the data set: Antitubercular activity against Mycobacterium tuberculosis H37Rv assessed as disruption of membrane potential at 0.4 ug/ml after 20 mins at pH 7.4 by DiOC2-based spectrofluorimetric analysis. In kind it is functional, organism-based. A digest of the protocol: as §2
Data set [6] has as its system Mycobacterium tuberculosis H37Rv. Nature of the data set: Drug metabolism in Mycobacterium tuberculosis H37Rv assessed as tizoxanide formation at 1 to 10 fold MIC after 16 hrs by LC/MS analysis. In kind it is ADME, organism-based. As to conditions: in vivo.
Data set [7] has as its system Mycobacterium tuberculosis. Nature of the data set: Antitubercular activity against Mycobacterium tuberculosis H37Rv expressing pH sensitive ratiometric GFP assessed as reduction of intrabacterial pH after 16 hrs at pH 7.5 by spectrofluorimetric analysis. Format: functional, organism-based. The gist of the method:
as §1

Data set [8] concerns Mycobacterium tuberculosis H37Rv. As to the kind of experiment: Drug uptake in Mycobacterium tuberculosis H37Rv at 1 to 10 fold MIC after 16 hrs by LC/MS analysis. In kind it is ADME, organism-based. As to conditions: in vivo.
Data set [9] concerns Mycobacterium tuberculosis. As to the kind of experiment: Antitubercular activity against Mycobacterium tuberculosis H37Rv. Format: functional.
Data set [10] relates to Mycobacterium tuberculosis. As to the kind of experiment: Antitubercular activity against Mycobacterium tuberculosis H37Rv assessed as disruption of membrane potential at 5 uM after 20 mins at pH 7.4 by DiOC2-based spectrofluorimetric analysis. Format: functional, organism-based. The gist of the method:
as §2

Data set [11] concerns Mycobacterium tuberculosis H37Rv. Nature of the data set: Drug metabolism in Mycobacterium tuberculosis H37Rv assessed as [13C]acetylation at 1 to 10 fold MIC after 16 hrs by LC/MS analysis. Format: ADME, organism-based. Particulars: in vivo.

Consider `O=C(Nc1ccc([N+](=O)[O-])cc1Cl)c1cc(Cl)ccc1O`, for which the result in [1] and in data set [3] was Active. Further, the result in data set [2] was inactive. Also, the Activity entry in data set [4] is “Dose-dependent effect”.
For `CO[C@H]1/C=C/O[C@@]2(C)Oc3c(C)c(O)c4c(O)c(c(/C=N/N5CCN(C)CC5)c(O)c4c3C2=O)NC(=O)/C(C)=C\C=C\[C@H](C)[C@H](O)[C@@H](C)[C@@H](O)[C@@H](C)[C@H](OC(C)=O)[C@@H]1C`, the outcome in data set [5] was inactive.
Consider `CC(=O)Oc1ccccc1C(=O)Nc1ncc([N+](=O)[O-])s1` [NITAZOXANIDE], for which the Drug metabolism entry in data set [6] is reported as “Active”. Further, the Activity entry in [7] and in data set [4] was “Dose-dependent effect” throughout. Also, the outcome in data set [2] was inactive. In addition, in data set [3], the result was Active. Also, in data set [8], the Drug uptake result is “Active”. It took 1 µg/mL (≈ 3.25 µM) to inhibit growth in data set [9] (MIC).
For `N#CC(C#N)=NNc1cccc(Cl)c1`, in data set [10], the outcome was Active.
Take `O=C(Nc1ncc([N+](=O)[O-])s1)c1ccccc1O` [TIZOXANIDE]: in data set [11], the Drug metabolism entry is “Not Active”.

By MIC is commonly meant the least concentration at which growth counts as inhibited.
